Measurements taken from ChEMBL document CHEMBL4842325, “Lanosterol 14α-demethylase (CYP51)/histone deacetylase (HDAC) dual inhibitors for treatment of Candida tropicalis and Cryptococcus neoformans infections” (Eur J Med Chem, 2021).
Converted amounts (≈) assume the structure as drawn. The source made the active and inactive calls. The calls are words filed in the database; no cut-off is given here.

Experiments:
Candida tropicalis [1] = assay: microbe, parasite or virus in culture; format: functional; conditions: 5008, time 48 hrs
Candida tropicalis [2] = assay: microbe, parasite or virus in culture; format: functional; conditions: 3890, time 48 hrs
Cryptococcus neoformans [3] = assay: microbe, parasite or virus in culture; format: functional; conditions: H99, time 72 hrs
Candida albicans [4] = assay: Antifungal activity against fluconazole-sensitive Candida albicans SC5314 assessed as inhibition of fungal growth; format: functional
Candida albicans [5] = assay: microbe, parasite or virus in culture; format: functional; conditions: 0304103
Candida albicans [6] = assay: microbe, parasite or virus in culture; format: functional; conditions: 7781
Candida albicans [7] = assay: microbe, parasite or virus in culture; format: functional; conditions: 4108
Candida albicans [8] = assay: Antifungal activity against fluconazole-sensitive Candida albicans 10061 assessed as inhibition of fungal growth; format: functional
Candida albicans [9] = assay: Antifungal activity against fluconazole-sensitive Candida albicans 9770 assessed as inhibition of fungal growth; format: functional
Cryptococcus neoformans [10] = assay: Antifungal activity against fluconazole-sensitive Cryptococcus neoformans H99 assessed as inhibition of cell proliferation at 2 to 8 ug/ml measured for 48 hrs by time growth curve assay; format: functional, organism-based; conditions: dose 2-8 µg/ml
Outline: (§1)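 Exponential-phase cells from YEPD resuspended in 3 mL fresh RPMI 1640 at 1 × 10⁵ cells/mL (C. tropicalis 5008) or 1 × 10⁶ cells/mL (C. neoformans H99). Compound at several concentrations; cultures shaken at 240 rpm, 30 °C. Growth read as OD₆₃₀ at 0, 6, 12, 24, 36 and 48 h. Done in triplicate.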

Candida tropicalis [11] = assay: Antifungal activity against Candida tropicalis 5008 assessed as inhibition of fungal filamentation by measuring reduction in hyphae formation at 8 ug/ml incubated for 7 hrs by cell inverted imaging microscopic analysis; format: functional, organism-based; conditions: dose 8.0 µg/ml
Outline: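 C. tropicalis 5008 grown to exponential phase in YEPD, diluted to 1 × 10⁵ CFU/mL in spider medium and dosed at several concentrations, with an untreated group for comparison. Incubated 37 °C for 7 h. Cell morphology recorded on a live-cell inverted microscope.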

Cryptococcus neoformans [12] = assay: Inhibition of biofilm formation in Cryptococcus neoformans H99 at 8 ug/ml incubated for 24 hrs by XTT reduction assay; format: functional, organism-based; conditions: dose 8.0 µg/ml
Cryptococcus neoformans [13] = assay: Downregulation of CAP10 gene expression in Cryptococcus neoformans H99 at 2 ug/ml measured after 24 hrs by qRT-PCR analysis; format: functional; conditions: dose 2.0 µg/ml
Outline: (§2)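 Exponential-phase C. neoformans H99 inoculated into 50 mL YPD with compound. Incubated 35 °C for 24 h, then cultures ground in liquid nitrogen for RNA isolation. Transcript levels of capsule-associated genes quantified by RT-qPCR. Three independent experiments, mean ± SD, t-test.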

Cryptococcus neoformans [14] = assay: Downregulation of CAP59 gene expression in Cryptococcus neoformans H99 at 2 ug/ml measured after 24 hrs by qRT-PCR analysis; format: functional; conditions: dose 2.0 µg/ml
Outline: as §2

Candida tropicalis [15] = assay: Downregulation of ERG11 mRNA expression in Candida tropicalis 5008 at 4 ug/ml measured after 24 hrs by qRT-PCR analysis; format: functional; conditions: dose 4.0 µg/ml
Outline: (§3)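 Exponential-phase C. tropicalis 5008 inoculated into 10 mL YPD with compound at several concentrations, DMSO as blank control. Incubated 35 °C for 24 h. Total RNA isolated on columns and reverse-transcribed. Real-time RT-PCR with ACT1 as internal control. Mean of 3 independent assays ± SD.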

Candida tropicalis [16] = assay: Downregulation of CDR1 mRNA expression in Candida tropicalis 5008 at 4 ug/ml measured after 24 hrs by qRT-PCR analysis; format: functional; conditions: dose 4.0 µg/ml
Outline: as §3

Candida tropicalis [17] = assay: Downregulation of MDR1 mRNA expression in Candida tropicalis 5008 at 4 ug/ml measured after 24 hrs by qRT-PCR analysis; format: functional; conditions: dose 4.0 µg/ml
Outline: as §3

Cryptococcus neoformans [18] = assay: Antifungal activity against Cryptococcus neoformans H99 infected in ICR mouse model assessed as reduction in fungal burden in brain at 20 mg/kg, po administered once a day for 5 days; format: functional, organism-based; conditions: time 5.0 day
Outline: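 Immunosuppression by intraperitoneal cyclophosphamide 24 h before infection. Infected on day 0 by intravenous 2 × 10⁵ CFU C. neoformans H99. Oral treatment once daily for 5 consecutive days, starting 24 h post infection; saline group as blank. Brains taken on day 6 and homogenized, dilutions plated on SDA at 35 °C for 48 h. Colonies counted for burden; groups compared by ANOVA.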

Cryptococcus neoformans [19] = assay: Inhibition of capsule formation in Cryptococcus neoformans H99 assessed as reduction in capsule size at 50 ug/ml incubated for 24 hrs by laser scanning confocal microscopic analysis; format: functional; conditions: dose 50.0 µg/ml
Outline: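 Exponential-phase C. neoformans H99 from YEPD resuspended in PBS at 1 × 10⁷ cells/mL. Suspension placed in wells with FBS plus DMEM and compound at several concentrations; untreated group as control. Kept 24 h at 37 °C under 10% CO₂. Cells mixed with India ink and imaged by confocal microscopy at 63×, 10 random fields. Whole-cell and cell-body diameters measured to derive capsule size.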

Candida tropicalis [20] = assay: Antifungal activity against fluconazole-resistant Candida tropicalis 5008 assessed as inhibition of cell proliferation at 32 ug/ml measured for 48 hrs by time growth curve assay; format: functional, organism-based; conditions: dose 32.0 µg/ml
Outline: as §1

[21] = Inhibition of HDAC in Candida tropicalis 5008 using Boc-Lys(Ac)-AMC as substrate preincubated with protoplast for 12 hrs followed by incubation with substrate for 6 hrs by fluorimetric assay
Outline: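 Whole-cell assay on C. tropicalis 5008, 100 mg wet weight of exponential-phase cells. Cell wall removed with snailase to give protoplasts, which were dispersed in PBS. Protoplasts incubated with compound at 35 °C for 12 h. Boc-Lys(Ac)-AMC then added to a final 30 µM and incubated 37 °C for 6 h. Stop solution added, 37 °C for 2 h. Fluorescence read at Ex 360/Em 460 nm and converted to HDAC inhibition rate.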

Compound | MIC80 (Candida tropicalis [1]) [µg/mL] | MIC80 (Candida tropicalis [2]) [µg/mL] | MIC80 (Cryptococcus neoformans [3]) [µg/mL] | MIC80 (Candida albicans [4]) [µg/mL] | MIC80 (Candida albicans [5]) [µg/mL] | MIC80 (Candida albicans [6]) [µg/mL] | MIC80 (Candida albicans [7]) [µg/mL] | MIC80 (Candida albicans [8]) [µg/mL] | MIC80 (Candida albicans [9]) [µg/mL] | also measured
OC(Cn1cncn1)(Cn1cncn1)c1ccc(F)cc1F [FLUCONAZOLE] | > 64 | 0.5 (≈ 1.63 µM) | 2 (≈ 6.53 µM) | 0.5 (≈ 1.63 µM) | > 64 | > 64 | > 64 | > 64 | > 64 | Activity (Cryptococcus neoformans [10]): Active; Activity (Candida tropicalis [11]): Active; inhibition (Cryptococcus neoformans [12]): Active; inhibition (Cryptococcus neoformans [13]): inactive; inhibition (Cryptococcus neoformans [14]): inactive; inhibition (Candida tropicalis [15]): Active; inhibition (Candida tropicalis [16]): Active; inhibition (Candida tropicalis [17]): Active; Activity (Cryptococcus neoformans [18]): Active; inhibition (Cryptococcus neoformans [19]): Active; Activity (Candida tropicalis [20]): Active
O=C(Cc1ccc(OCCCOc2ccc(CN3CCN(CC(O)(Cn4cncn4)c4ccc(F)cc4F)CC3)cc2)cc1)NO (centres undefined) | 32 (≈ 50.3 µM) | 2 (≈ 3.14 µM) | 4 (≈ 6.28 µM) | 4 (≈ 6.28 µM) | 32 (≈ 50.3 µM) | 4 (≈ 6.28 µM) | 32 (≈ 50.3 µM) | > 64 | > 64 | –
O=C(CCCCCCCn1ncn(-c2ccc(CN3CCN(CC(O)(Cn4cncn4)c4ccc(F)cc4F)CC3)cc2)c1=O)NO (centres undefined) | > 64 | > 64 | 32 (≈ 48.9 µM) | > 64 | 64 (≈ 97.9 µM) | 64 (≈ 97.9 µM) | – | – | > 64 | –
O=C(CCCCCCn1ncn(-c2ccc(CN3CCN(CC(O)(Cn4cncn4)c4ccc(F)cc4F)CC3)cc2)c1=O)NO (centres undefined) | > 64 | > 64 | 64 (≈ 100 µM) | > 64 | > 64 | 32 (≈ 50 µM) | – | – | > 64 | –
O=C(Cc1ccc(OCCCCCN2CCN(CC(O)(Cn3cncn3)c3ccc(F)cc3F)CC2)cc1)NO (centres undefined) | > 64 | 4 (≈ 7.16 µM) | 32 (≈ 57.3 µM) | 32 (≈ 57.3 µM) | > 64 | > 64 | > 64 | > 64 | > 64 | –
O=C(CCCCOc1ccc(CN2CCN(CC(O)(Cn3cncn3)c3ccc(F)cc3F)CC2)cc1)NO (centres undefined) | 4 (≈ 7.34 µM) | 2 (≈ 3.67 µM) | 8 (≈ 14.7 µM) | 1 (≈ 1.84 µM) | 8 (≈ 14.7 µM) | 4 (≈ 7.34 µM) | 32 (≈ 58.8 µM) | > 64 | > 64 | –
C[C@@H](c1ncncc1F)[C@](O)(Cn1cncn1)c1ccc(F)cc1F [VORICONAZOLE] | > 64 | > 64 | 0.0625 (≈ 0.179 µM) | < 0.125 | > 64 | > 64 | > 64 | – | – | –
O=C(CCCOc1ccc(CN2CCN(CC(O)(Cn3cncn3)c3ccc(F)cc3F)CC2)cc1)NO (centres undefined) | 4 (≈ 7.54 µM) | 4 (≈ 7.54 µM) | 8 (≈ 15.1 µM) | 4 (≈ 7.54 µM) | 8 (≈ 15.1 µM) | 8 (≈ 15.1 µM) | 16 (≈ 30.2 µM) | 32 (≈ 60.3 µM) | > 64 | –
O=C(Cc1ccc(OCCCCCCN2CCN(CC(O)(Cn3cncn3)c3ccc(F)cc3F)CC2)cc1)NO (centres undefined) | 4 (≈ 6.98 µM) | 2 (≈ 3.49 µM) | 16 (≈ 27.9 µM) | 16 (≈ 27.9 µM) | 16 (≈ 27.9 µM) | 4 (≈ 6.98 µM) | 16 (≈ 27.9 µM) | 16 (≈ 27.9 µM) | 16 (≈ 27.9 µM) | –
O=C(CCCCCOc1ccc(CN2CCN(CC(O)(Cn3cncn3)c3ccc(F)cc3F)CC2)cc1)NO (centres undefined) | 1 (≈ 1.79 µM) | 2 (≈ 3.58 µM) | 8 (≈ 14.3 µM) | 1 (≈ 1.79 µM) | 32 (≈ 57.3 µM) | 2 (≈ 3.58 µM) | 16 (≈ 28.6 µM) | > 64 | 32 (≈ 57.3 µM) | –
O=C(NO)c1ccc(CCCCn2ncn(-c3ccc(CN4CCN(CC(O)(Cn5cncn5)c5ccc(F)cc5F)CC4)cc3)c2=O)cc1 (centres undefined) | > 64 | > 64 | 8 (≈ 11.6 µM) | > 64 | > 64 | 16 (≈ 23.3 µM) | > 64 | > 64 | > 64 | –
O=C(Cc1ccc(OCCCCN2CCN(CC(O)(Cn3cncn3)c3ccc(F)cc3F)CC2)cc1)NO (centres undefined) | > 64 | 32 (≈ 58.8 µM) | 32 (≈ 58.8 µM) | > 64 | 32 (≈ 58.8 µM) | > 64 | > 64 | > 64 | > 64 | –
O=C(CCCCCCC(=O)Nc1ccccc1)NO [VORINOSTAT] | – | – | – | – | – | – | – | – | – | IC50 [21]: 3.56 µM
O=C(Cc1ccc(OCCCn2ncn(-c3ccc(CN4CCN(CC(O)(Cn5cncn5)c5ccc(F)cc5F)CC4)cc3)c2=O)cc1)NO (centres undefined) | 16 (≈ 22.7 µM) | 2 (≈ 2.84 µM) | 2 (≈ 2.84 µM) | 2 (≈ 2.84 µM) | 2 (≈ 2.84 µM) | 2 (≈ 2.84 µM) | 4 (≈ 5.68 µM) | 32 (≈ 45.5 µM) | 32 (≈ 45.5 µM) | –
CCC(C)n1ncn(-c2ccc(N3CCN(c4ccc(OCC5COC(Cn6cncn6)(c6ccc(Cl)cc6Cl)O5)cc4)CC3)cc2)c1=O (centres undefined) [ITRACONAZOLE] | > 64 | > 64 | 0.125 (≈ 0.177 µM) | 0.5 (≈ 0.709 µM) | > 64 | > 64 | > 64 | – | – | –
O=C(CCCCCCOc1ccc(CN2CCN(CC(O)(Cn3cncn3)c3ccc(F)cc3F)CC2)cc1)NO (centres undefined) | 0.5 (≈ 0.873 µM) | 2 (≈ 3.49 µM) | 0.5 (≈ 0.873 µM) | 1 (≈ 1.75 µM) | 16 (≈ 27.9 µM) | 1 (≈ 1.75 µM) | 8 (≈ 14 µM) | 32 (≈ 55.9 µM) | 32 (≈ 55.9 µM) | –
